Data published in ChEMBL document CHEMBL1134468 (J Med Chem, 2001).
Where a SMILES comes first, the peptide text is derived from it. The star is where a group is joined. Argψ(CH2NH)TyrNH2 = N=C(N)NCCC[C@@H](CN[C@@H](Cc1ccc(O)cc1)C(N)=O)N*

Legend:
[1] = biological target: T1, Neuropeptide Y receptor type 4 (Homo sapiens, UniProt P50391); experiment: Agonist potency for the inhibition of Forskolin stimulated cAMP synthesis in cells expressing cloned Y4 receptors; no effect means no agonist activity at <20 000 nM; assay type: functional
T1 sequence (P50391 whole entry): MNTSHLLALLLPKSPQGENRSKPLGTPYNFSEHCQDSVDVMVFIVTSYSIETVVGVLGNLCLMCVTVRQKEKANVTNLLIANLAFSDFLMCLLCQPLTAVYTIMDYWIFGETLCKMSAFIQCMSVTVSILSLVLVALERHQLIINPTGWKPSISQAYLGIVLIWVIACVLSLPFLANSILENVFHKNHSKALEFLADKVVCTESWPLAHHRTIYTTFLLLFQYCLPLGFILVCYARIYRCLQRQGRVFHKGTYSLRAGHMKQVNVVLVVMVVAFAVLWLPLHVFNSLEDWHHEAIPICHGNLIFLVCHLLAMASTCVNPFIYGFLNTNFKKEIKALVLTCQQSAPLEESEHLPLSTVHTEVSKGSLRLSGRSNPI
Summary of the method: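 Inhibition of forskolin-driven cAMP synthesis in cells expressing the Y4 receptor, with PP run as the reference control.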

[2] = biological target: T2, Neuropeptide Y receptor type 2 (Homo sapiens, UniProt P49146); experiment: Agonist potency for the inhibition of Forskolin stimulated cAMP synthesis in cells expressing cloned Y2 receptors; no effect means no agonist activity at <20 000 nM; assay type: functional
T2 sequence (P49146 whole entry): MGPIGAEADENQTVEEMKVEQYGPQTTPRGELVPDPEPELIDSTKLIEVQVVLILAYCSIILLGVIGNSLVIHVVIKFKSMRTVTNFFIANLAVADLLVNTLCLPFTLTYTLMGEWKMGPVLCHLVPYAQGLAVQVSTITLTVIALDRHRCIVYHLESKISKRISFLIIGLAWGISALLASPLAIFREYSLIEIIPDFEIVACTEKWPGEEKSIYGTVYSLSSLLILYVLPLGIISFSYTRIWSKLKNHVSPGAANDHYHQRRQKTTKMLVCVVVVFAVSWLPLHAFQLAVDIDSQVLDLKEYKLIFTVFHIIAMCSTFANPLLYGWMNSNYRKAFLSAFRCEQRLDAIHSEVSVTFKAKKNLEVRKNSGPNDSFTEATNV

[3] = biological target: T3, Neuropeptide Y receptor type 5 (Homo sapiens, UniProt Q15761); experiment: Agonist potency for the inhibition of Forskolin stimulated cAMP synthesis in cells expressing cloned Y5 receptors; no effect means no agonist activity at <20 000 nM; assay type: functional
T3 sequence (Q15761 whole entry): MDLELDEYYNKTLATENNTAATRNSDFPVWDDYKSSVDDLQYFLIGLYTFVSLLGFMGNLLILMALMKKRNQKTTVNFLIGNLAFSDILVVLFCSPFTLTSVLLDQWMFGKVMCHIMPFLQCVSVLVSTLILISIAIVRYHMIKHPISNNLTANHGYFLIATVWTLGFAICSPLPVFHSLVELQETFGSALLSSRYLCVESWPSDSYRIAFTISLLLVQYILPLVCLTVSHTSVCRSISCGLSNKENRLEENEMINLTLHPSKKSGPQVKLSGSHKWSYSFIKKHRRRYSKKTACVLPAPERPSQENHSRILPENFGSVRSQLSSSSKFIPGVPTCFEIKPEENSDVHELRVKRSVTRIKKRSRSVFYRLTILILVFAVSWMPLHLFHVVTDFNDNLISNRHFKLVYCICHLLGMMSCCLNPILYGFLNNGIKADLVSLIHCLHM

[4] = biological target: T1, Neuropeptide Y receptor type 4; experiment: (§1) Affinity for cloned Y4 receptor using [125I]PP as radioligand
Summary of the method: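 Displacement binding with 125I-PP as tracer in cells expressing the Y4 receptor; PP served as the reference control.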

[5] = biological target: T3, Neuropeptide Y receptor type 5; experiment: Affinity for cloned Y5 receptor using [125I]PYY as radioligand
[6] = biological target: T4, Neuropeptide Y receptor type 1 (Homo sapiens, UniProt P25929); experiment: Affinity for cloned Y1 receptor using [125I]PYY as radioligand
T4 sequence (P25929 whole entry): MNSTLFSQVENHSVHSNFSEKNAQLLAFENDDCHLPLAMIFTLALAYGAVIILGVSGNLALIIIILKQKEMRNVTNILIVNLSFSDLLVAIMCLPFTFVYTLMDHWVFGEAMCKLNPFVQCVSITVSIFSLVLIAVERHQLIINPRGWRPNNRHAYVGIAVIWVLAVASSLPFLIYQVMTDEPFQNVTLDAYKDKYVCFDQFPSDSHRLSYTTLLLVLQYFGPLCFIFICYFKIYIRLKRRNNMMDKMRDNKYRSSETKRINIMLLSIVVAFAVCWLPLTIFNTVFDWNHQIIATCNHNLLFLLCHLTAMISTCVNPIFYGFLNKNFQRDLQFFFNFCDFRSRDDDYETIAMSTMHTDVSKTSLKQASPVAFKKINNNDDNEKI

[7] = biological target: T2, Neuropeptide Y receptor type 2; experiment: Affinity for cloned Y2 receptor using [125I]PYY as radioligand
[8] = biological target: T1, Neuropeptide Y receptor type 4; experiment: as §1; remark: listed apart in the source
[9] = biological target: T5, Neuropeptide Y receptor type 1 (Homo sapiens) (UniProt P25929); experiment: Selectivity ratio of Y1/Y2/Y4/Y5; 1/2/1/200
T5 sequence (whole entry): T4 sequence (P25929 whole entry)

[10] = biological target: T5, Neuropeptide Y receptor type 1 (Homo sapiens); experiment: Antagonist potency for the inhibition of Forskolin stimulated cAMP synthesis in cells expressing cloned Y1 receptors; assay type: functional
[11] = Selectivity ratio of Y1/Y2/Y4/Y5; 1/3840/120/2450

Compound	Ki [4] [nM]	Ki [5] [nM]	Ki [6] [nM]	Ki [7] [nM]	Kb [10] [nM]	other results
CC[C@H](C)[C@H](N)C(=O)N[C@@H](CC(N)=O)C(=O)N1CCC[C@H]1C(=O)N[C@@H](CSSC[C@H](NC(=O)[C@@H]1CCCN1C(=O)[C@H](CC(N)=O)NC(=O)[C@@H](N)[C@@H](C)CC)C(=O)N[C@@H](Cc1ccc(O)cc1)C(=O)N[C@@H](CCCN=C(N)N)C(=O)N[C@@H](CC(C)C)C(=O)N[C@@H](CCCN=C(N)N)CN[C@@H](Cc1ccc(O)cc1)C(N)=O)C(=O)N[C@@H](Cc1ccc(O)cc1)C(=O)N[C@@H](CCCN=C(N)N)C(=O)N[C@@H](CC(C)C)C(=O)N[C@@H](CCCN=C(N)N)CN[C@@H](Cc1ccc(O)cc1)C(N)=O						EC50 [1]: Not Active; EC50 [2]: Not Active; EC50 [3]: Not Active
CC[C@H](C)[C@H](N)C(=O)N[C@H]1CCC(=O)NC[C@@H](C(=O)N[C@@H](Cc2ccc(O)cc2)C(=O)N[C@@H](CCCN=C(N)N)C(=O)N[C@@H](CC(C)C)C(=O)N[C@@H](CCCN=C(N)N)C(=O)N[C@@H](Cc2ccc(O)cc2)C(=O)OC)NC(=O)[C@@H]2CCCN2C(=O)[C@@H](NC(=O)[C@@H](N)[C@@H](C)CC)CCC(=O)NC[C@@H](C(=O)N[C@@H](Cc2ccc(O)cc2)C(=O)N[C@@H](CCCN=C(N)N)C(=O)N[C@@H](CC(C)C)C(=O)N[C@@H](CCCN=C(N)N)C(=O)N[C@@H](Cc2ccc(O)cc2)C(=O)OC)NC(=O)[C@@H]2CCCN2C1=O	33.4	662	0.27	1040		EC50 [1]: Not Active; EC50 [2]: Not Active; EC50 [3]: Not Active
CC[C@H](C)[C@H](N)C(=O)N[C@@H](CC(N)=O)C(=O)N1CCC[C@H]1C(=O)N[C@H](C(=O)N[C@@H](Cc1ccc(O)cc1)C(=O)N[C@@H](CCCNC(=N)N)C(=O)N[C@@H](CC(C)C)C(=O)N[C@@H](CCCNC(=N)N)C(=O)N[C@@H](Cc1ccc(O)cc1)C(=O)OC)[C@@H](C)CC (H-INPIYRLRY-OMe)		7100	25.7	1420		Ki [8]: 2400 nM
H-INPIYRLRY-NH2		> 1000	5	11.3		Selectivity [9]: Y1/Y4/Y2/Y5; Ki [8]: 5.8 nM
CC[C@H](C)[C@H](N)C(=O)N[C@@H](CC(N)=O)C(=O)N1CCC[C@H]1C(=O)N[C@@H](CSSC[C@@H](NC(=O)[C@@H]1CCCN1C(=O)[C@H](CC(N)=O)NC(=O)[C@@H](N)[C@@H](C)CC)C(=O)N[C@@H](Cc1ccc(O)cc1)C(=O)N[C@@H](CCCN=C(N)N)C(=O)N[C@@H](CC(C)C)C(=O)N[C@@H](CCCN=C(N)N)CN[C@@H](Cc1ccc(O)cc1)C(N)=O)C(=O)N[C@@H](Cc1ccc(O)cc1)C(=O)N[C@@H](CCCN=C(N)N)C(=O)N[C@@H](CC(C)C)C(=O)N[C@@H](CCCN=C(N)N)CN[C@@H](Cc1ccc(O)cc1)C(N)=O					0.79	
CC[C@H](C)[C@H](N)C(=O)N[C@@H](CC(N)=O)C(=O)N1CCC[C@H]1C(=O)N[C@@H](CSSC[C@H](NC(=O)[C@@H]1CCCN1C(=O)[C@H](CC(N)=O)NC(=O)[C@@H](N)[C@@H](C)CC)C(=O)N[C@@H](Cc1ccc(O)cc1)C(=O)N[C@@H](CCCNC(=N)N)C(=O)N[C@@H](CC(C)C)C(=O)N[C@@H](CCCNC(=N)N)CN[C@@H](Cc1ccc(O)cc1)C(N)=O)C(=O)N[C@@H](Cc1ccc(O)cc1)C(=O)N[C@@H](CCCNC(=N)N)C(=O)N[C@@H](CC(C)C)C(=O)N[C@@H](CCCNC(=N)N)CN[C@@H](Cc1ccc(O)cc1)C(N)=O	65	2340	2.3	822		
CC[C@H](C)[C@H](N)C(=O)N[C@@H](CC(N)=O)C(=O)N1CCC[C@H]1C(=O)N[C@@H](CSSC[C@H](NC(=O)[C@@H]1CCCN1C(=O)[C@H](CC(N)=O)NC(=O)[C@@H](N)[C@@H](C)CC)C(=O)N[C@@H](Cc1ccc(O)cc1)C(=O)N[C@@H](CCCN=C(N)N)C(=O)N[C@@H](CC(C)C)C(=O)N[C@@H](CCCN=C(N)N)C(=O)N[C@@H](Cc1ccc(O)cc1)C(=O)OC)C(=O)N[C@@H](Cc1ccc(O)cc1)C(=O)N[C@@H](CCCN=C(N)N)C(=O)N[C@@H](CC(C)C)C(=O)N[C@@H](CCCN=C(N)N)C(=O)N[C@@H](Cc1ccc(O)cc1)C(=O)OC	99	464	4.8	1120		EC50 [1]: Not Active; EC50 [2]: Not Active; EC50 [3]: Not Active
CC[C@H](C)[C@H](N)C(=O)N[C@@H](CC(N)=O)C(=O)N1CCC[C@H]1C(=O)N[C@H](C(=O)N[C@@H](Cc1ccc(O)cc1)C(=O)N[C@@H](CCCNC(=N)N)C(=O)N[C@@H](CC(C)C)C(=O)N[C@@H](CCCNC(=N)N)CN[C@@H](Cc1ccc(O)cc1)C(N)=O)[C@@H](C)CC (H-INPIYRL-{Argψ(CH2NH)TyrNH2})		5080	34.8	1650		Ki [8]: 3740 nM
CC[C@H](C)[C@H](N)C(=O)N[C@H]1CCC(=O)NC[C@@H](C(=O)N[C@@H](Cc2ccc(O)cc2)C(=O)N[C@@H](CCCNC(=N)N)C(=O)N[C@@H](CC(C)C)C(=O)N[C@@H](CCCNC(=N)N)CN[C@@H](Cc2ccc(O)cc2)C(N)=O)NC(=O)[C@@H]2CCCN2C(=O)[C@@H](NC(=O)[C@@H](N)[C@@H](C)CC)CCC(=O)NC[C@@H](C(=O)N[C@@H](Cc2ccc(O)cc2)C(=O)N[C@@H](CCCNC(=N)N)C(=O)N[C@@H](CC(C)C)C(=O)N[C@@H](CCCNC(=N)N)CN[C@@H](Cc2ccc(O)cc2)C(N)=O)NC(=O)[C@@H]2CCCN2C1=O	65.5	7890	0.46	624		
CC[C@H](C)[C@H](N)C(=O)N[C@H]1CCC(=O)NC[C@@H](C(=O)N[C@@H](Cc2ccc(O)cc2)C(=O)N[C@@H](CCCN=C(N)N)C(=O)N[C@@H](CC(C)C)C(=O)N[C@@H](CCCN=C(N)N)CN[C@@H](Cc2ccc(O)cc2)C(N)=O)NC(=O)[C@@H]2CCCN2C(=O)[C@H](NC(=O)[C@@H](N)[C@@H](C)CC)CCC(=O)NC[C@H](C(=O)N[C@@H](Cc2ccc(O)cc2)C(=O)N[C@@H](CCCN=C(N)N)C(=O)N[C@@H](CC(C)C)C(=O)N[C@@H](CCCN=C(N)N)CN[C@@H](Cc2ccc(O)cc2)C(N)=O)NC(=O)[C@@H]2CCCN2C1=O					0.58	
CC[C@H](C)[C@H](N)C(=O)N[C@H]1CCC(=O)NC[C@@H](C(=O)N[C@@H](Cc2ccc(O)cc2)C(=O)N[C@@H](CCCN=C(N)N)C(=O)N[C@@H](CC(C)C)C(=O)N[C@@H](CCCN=C(N)N)C(=O)N[C@@H](Cc2ccc(O)cc2)C(=O)OC)NC(=O)[C@@H]2CCCN2C(=O)[C@H](NC(=O)[C@@H](N)[C@@H](C)CC)CCC(=O)NC[C@H](C(=O)N[C@@H](Cc2ccc(O)cc2)C(=O)N[C@@H](CCCN=C(N)N)C(=O)N[C@@H](CC(C)C)C(=O)N[C@@H](CCCN=C(N)N)C(=O)N[C@@H](Cc2ccc(O)cc2)C(=O)OC)NC(=O)[C@@H]2CCCN2C1=O					0.19	Selectivity [11]: Y1/Y4/Y5/Y2
CC[C@H](C)[C@H](N)C(=O)N[C@@H](CC(N)=O)C(=O)N1CCC[C@H]1C(=O)N[C@@H](CSSC[C@@H](NC(=O)[C@@H]1CCCN1C(=O)[C@H](CC(N)=O)NC(=O)[C@@H](N)[C@@H](C)CC)C(=O)N[C@@H](Cc1ccc(O)cc1)C(=O)N[C@@H](CCCN=C(N)N)C(=O)N[C@@H](CC(C)C)C(=O)N[C@@H](CCCN=C(N)N)C(=O)N[C@@H](Cc1ccc(O)cc1)C(=O)OC)C(=O)N[C@@H](Cc1ccc(O)cc1)C(=O)N[C@@H](CCCN=C(N)N)C(=O)N[C@@H](CC(C)C)C(=O)N[C@@H](CCCN=C(N)N)C(=O)N[C@@H](Cc1ccc(O)cc1)C(=O)OC					2.3	
